# Beta apoptosis: blocks beta cell apoptosis. actives 0.8% (n = 300,000). INS-1E cytokine-induced death, ATP luminescence, 48 h; percent of positive-control rescue, neutral wells zero. protection from apoptosis, % (no concentration beside the values);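 active = Every replicate reaches about 75%, or at least half do and their mean reaches it too, limit read from the data; inconclusive = At least half of replicates reach the limit but their mean does not; inactive = Under half of replicates reach the limit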;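 also: 0% = cytokine-treated negative control wells and 100% = positive control rescue; higher means more ATP so stronger rescue from cytokine killing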
# CSC inhib: cancer stem cell inhibition; cancer stem cell-like cells viability, luminescence; inhibition, % at 7.5 µM; actives 1.1% (n = 300,000); AID 2717; in the data active = inhibition above about 75%; inconclusive = no clear call, values can overlap the other calls; tested in HMLE shEcad cells
# Mdm2 MdmX PPI: human Mdm2/MdmX binding inhibition. SaOS-2 split-luciferase Mdm2/MdmX complementation, luminescence. inhibition, % at 8 µM. actives 3% (n = 330,000). AID 485346;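 active = inhibition of at least 50% at 8 µM in the primary screen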
# NALP3 yeast inh: blocks the NALP3 inflammasome reconstituted in yeast. actives 0.39% (n = 330,000). Yeast reconstituted NLRP3/ASC/caspase-1, beta-gal luminescence, 24 h. inhibition, % at 10 µM;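 active = inhibition of 50% or more; inactive = inhibition below 50%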;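 also: plate controls were induced DMSO wells for no effect and uninduced yeast grown without galactose for full effect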
# T cruzi repl: T. cruzi replication inhibition | T. cruzi beta-gal in NIH3T3, luminescence, 90 h | inhibition, % (concentration not given with the values) | actives 1.4% (n = 300,000);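 active = mean inhibition across valid replicates above about 55%, limit read from the data; inconclusive = mean below that limit but half or more replicates reach it; inactive = mean below it, under half of replicates reach it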;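 also: signal also drops with host cell toxicity which is not excluded here; 0% = plate median of DMSO wells and 100% = zero luminescence signal; higher percent means less beta-gal luminescence so fewer parasites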
#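 Test system: β-gal T. cruzi (Tulahuen C4) inside NIH/3T3 cells / Quantity: 5,000 cells/well / Measured by: luminescence from GalScreen with 0.05% NP40, read after 60 min / Medium: DMEM plus 2% FBS / Measure: parasite load inhibition, % / Reagent: Tulahuen C4 trypomastigotes, 5000/well / Schedule: co-culture of at least 90 h after 3 h attachment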
# Calb FLC: C. albicans growth modulation with fluconazole; growth inhibition, % (test concentration not listed); actives 0.57% (n = 300,000); C. albicans CaCi-2 (fluconazole-resistant clinical isolate) + fluconazole, Alamar Blue growth, 48 h;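 active = growth inhibition above about 58% in most replicates, limit read from the data, passing the limit was not always enough; inconclusive = exactly half the replicates above a set limit; inactive = most replicates below a set limit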;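 also: all wells also contain fluconazole at 8 µg/ml as a sub-toxic cotreatment; 0% = median of DMSO wells and 100% = median of geldanamycin control wells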
# Mdm2 MdmX conf: human Mdm2/MdmX binding inhibition, confirmed | shares compounds with Mdm2 MdmX PPI | actives 55% (n = 10,000) | luminescent assay | inhibition, % at 8 µM; in the data active = inhibition above about 40%
# FLuc counter: counter-screen for Mdm2/MdmX inhibitors: full-length luciferase. shares compounds with Mdm2 MdmX PPI. SaOS-2 full-length luciferase counterscreen, luminescence. inhibition, % at 8 µM. actives 77% (n = 6,200);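 active = mean inhibition at 8 µM reaching about 37%, which flags the compound as non-specific, limit read from the data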;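 also: p53-null SaOS-2 cells with luciferase driven by a doxycycline-inducible promoter; compound on cells about two nights before reading with doxycycline added after day one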
# Starred values were filed as active, the others as inactive; ? = inconclusive; . = not tested or not shown. This is a sample that favours compounds with a hit; in the whole collection about 5.3% have one here.
SMILES,Beta apoptosis,CSC inhib,Mdm2 MdmX PPI,NALP3 yeast inh,T cruzi repl,Calb FLC,Mdm2 MdmX conf,others
Cc1cc(C)n(-c2ccc3cccc(NS(C)(=O)=O)c3n2)n1,.,86.9*,74.3*,2.2,59.6*,1.0,44.2*,FLuc counter=32.1
N/C(=N\OC(=O)C(c1ccccc1)c1ccccc1)c1ccccn1,-1.9,-15.1,77.3*,4.0,26.1,?,28.4,
CCOc1ccc(C(=O)Nc2sc3c(c2C(=O)OC)CC(C)(C)NC3(C)C)cc1,-8.8,-1.3,77.8*,25.7,35.8,-10.1,47.9*,FLuc counter=60.4*
COc1ccc(CCNC(=O)c2nnn(-c3ccc4c(c3)OCCO4)c2N)cc1OC,0.7,-11.3,80.5*,-0.1,-11.4,3.0,79.0*,FLuc counter=37.9*
O=C(/C=C/c1cc([N+](=O)[O-])ccc1OC(F)F)Nc1ccc(OC(F)F)cc1,7.6,3.5,9.8,9.6,23.1,40.2,.,
COc1ccc(N(C)C(=O)c2ccc3snnc3c2)cc1,-1.9,-12.7,17.5,1.4,-0.1,3.3,.,
N#Cc1c(Oc2ccc3ccccc3c2)sc(C(=O)c2ccccc2)c1N,-9.5,.,75.4*,12.8,7.8,-4.8,26.4,
Cc1ccc(CC2CC(=O)N(c3ccc(C)cc3)C2=O)cc1 (centres undefined),-4.7,-9.7,1.9,13.6,-2.3,1.5,.,
CC[C@]12c3[nH]c4ccc(Cl)cc4c3CCN1C(=O)[C@@H](CC(=O)NCc1cccc(C(F)(F)F)c1)C[C@@H]2C(=O)N1CCN(C(=O)c2ccco2)CC1,.,.,58.3*,.,.,.,10.5,
CC(C)=CCC/C(C)=C/CNC(=O)CC1C[C@H](C(=O)N(C(C)C)C(C)C)[C@@]2(C)c3[nH]c4ccccc4c3CCN2C1=O (some centres undefined),10.3,.,52.6*,17.3,.,.,-10.3,
Cc1cccc2c(=O)c(C(=O)NCc3cccs3)c[nH]c12,.,.,-49.3,-0.8,16.1,-0.7,.,
Cc1cc(C(=O)N/N=C/C=C/c2ccc3c(c2)OCO3)n[nH]1,.,-2.5,27.6,6.7,-13.6,-13.0,.,
Cc1cccc(OCC(=O)OCC(=O)c2c(N)n(C)c(=O)n(C)c2=O)c1,-2.8,-21.3,-5.7,0.8,-9.9,-1.0,.,
CN1c2ccccc2C(C)(C)C12CC(c1cccc(S(=O)(=O)N3CCCC3)c1)=NO2 (centres undefined),37.5,4.9,69.1*,4.5,-9.1,?,64.5*,FLuc counter=106.0*
C[C@]12c3[nH]c4ccc(Cl)cc4c3CCN1C(=O)[C@@H](CC(=O)NCc1cccc(C(F)(F)F)c1)C[C@@H]2C(=O)N1CCCCC1,.,.,81.3*,.,.,.,2.1,
COc1cc(NC(=S)N2CCN(S(=O)(=O)c3ccc(F)cc3)CC2)cc(OC)c1,-1.1,2.3,21.7,8.6,26.1,-26.1,.,
COCCn1c(SCC(=O)NCCc2ccc(OC)c(OC)c2)nc2c([nH]c3ccccc32)c1=O,-7.8,.,1.3,-8.0,5.8,9.5,.,
CN1CCN(c2ccc(S(=O)(=O)N3CCCCC3)cc2NC(=O)/C=C/c2ccc(OC(F)F)cc2)CC1,2.8,-19.4,38.5,7.1,34.1,8.2,.,
COc1ccc(-c2c(-c3cc(OC)c(OC)c(OC)c3)noc2C)cn1,18.6,.,53.6*,29.7,-8.6,12.7,55.2*,FLuc counter=73.5*
CCc1cc(=O)oc2cc3occ(C)c3cc12,-1.4,29.5,14.9,8.9,-2.8,-4.7,.,
O=C(N/N=C/c1cn(-c2ccccc2)nc1-c1ccccc1)c1ccco1,2.2,1.9,6.3,13.6,17.5,12.3,.,
CCOC(=O)c1nc(C)c(C(C)=O)s1,-2.0,5.4,-0.4,1.7,-18.3,3.3,.,
COc1cc2c(cc1OC)CN(C(=O)/C=C/c1cccs1)CC2,2.7,57.4,65.5*,13.8,-23.4,-8.4,62.2*,FLuc counter=59.1*
Cc1cc(C)c(S(=O)(=O)c2cccc(Br)c2C)c(Cl)n1,-10.7,8.3,.,.,13.1,5.4,.,
NNC(=O)c1[nH]c2ccc(Br)cc2c1-c1ccccc1,-11.1,51.9,3.6,15.4,-4.0,22.4,.,
COc1ccc(-c2csc(NC(=S)NC(=O)c3cc4ccccc4o3)n2)cc1Br,-0.7,13.8,-3.5,17.4,28.0,-0.4,.,
